Source: ChEMBL document CHEMBL4396917, “Synthesis and biological evaluation of novel benzylidene-succinimide derivatives as noncytotoxic antiangiogenic inhibitors with anticolorectal cancer activity in vivo” (Eur J Med Chem, 2019)
Calls of active or inactive are those of the source. The calls are words filed in the database; no cut-off is given here.

Assays:
HT-29 [1] = assay: Induction of apoptosis in human HT-29 cells assessed as necrotic cells at 5 uM after 24 hrs by Annexin V-FITC/propidium iodide staining based flow cytometric analysis (reference value: 1.3 to 3.9%); assay type: cell-based; settings: ht-29, 24 h
HUVEC [2] = assay: Induction of apoptosis in VEGF-stimulated HUVEC assessed as early apoptotic cells at 1 uM after 24 hrs by Annexin V-FITC/propidium iodide staining based flow cytometric analysis (reference value: 7%); assay type: cell-based; settings: human
How it was run: (§1)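 HUVECs plated at 5×10^5 per well and treated 24 h with 1, 5, 10 or 20 μM. Detached and adherent cells were pooled, washed in ice-cold PBS and resuspended in fresh medium. 1×10^5 cells were stained with annexin-V-FITC in annexin-V buffer for 20 min in the dark, then PI (50 μg/mL) was added. Read-out by flow cytometry.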

HUVEC [3] = assay: Induction of apoptosis in VEGF-stimulated HUVEC assessed as necrotic cells at 5 uM after 24 hrs by Annexin V-FITC/propidium iodide staining based flow cytometric analysis (reference value: 12.1%); assay type: cell-based; settings: human; how it was run: as §1
HUVEC [4] = assay: Antimigratory activity in HUVEC assessed as reduction in VEGF-induced cell migration measured after 6 to 24 hrs by wound healing assay; assay type: functional, cell-based; settings: Homo sapiens
How it was run: (§2)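 Confluent HUVECs starved 12 h in M200 with 2% FBS, scratched with pipette tip; fresh M200 with 25 ng/mL VEGF plus vehicle, 2.5 μM sunitinib or compound (1, 2.5 μM); wound imaged at 0, 6, 12 and 24 h by inverted microscopy.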

HT-29 [5] = assay: Antitumor activity against human HT-29 cells xenografted in mouse assessed as large areas of late apoptotic and necrotic cells in tumor at 20 to 60 mg/kg, po administered every other day for 3 weeks and measured at 20 days post treatment by H and E staining based assay; assay type: functional, organism-based
[6] = target: Vascular endothelial growth factor receptor 2 (Homo sapiens) (UniProt P35968); assay: Inhibition of VEGFR2 in VEGF-stimulated HUVEC assessed as downregulation of AKT phosphorylation at Ser473 residue at 1 to 10 uM pre-incubated for 2 hrs followed by VEGF stimulation and measured after 15 mins by Western blot analysis; assay type: cell-based
Sequence of Vascular endothelial growth factor receptor 2 (Homo sapiens) (P35968 whole entry): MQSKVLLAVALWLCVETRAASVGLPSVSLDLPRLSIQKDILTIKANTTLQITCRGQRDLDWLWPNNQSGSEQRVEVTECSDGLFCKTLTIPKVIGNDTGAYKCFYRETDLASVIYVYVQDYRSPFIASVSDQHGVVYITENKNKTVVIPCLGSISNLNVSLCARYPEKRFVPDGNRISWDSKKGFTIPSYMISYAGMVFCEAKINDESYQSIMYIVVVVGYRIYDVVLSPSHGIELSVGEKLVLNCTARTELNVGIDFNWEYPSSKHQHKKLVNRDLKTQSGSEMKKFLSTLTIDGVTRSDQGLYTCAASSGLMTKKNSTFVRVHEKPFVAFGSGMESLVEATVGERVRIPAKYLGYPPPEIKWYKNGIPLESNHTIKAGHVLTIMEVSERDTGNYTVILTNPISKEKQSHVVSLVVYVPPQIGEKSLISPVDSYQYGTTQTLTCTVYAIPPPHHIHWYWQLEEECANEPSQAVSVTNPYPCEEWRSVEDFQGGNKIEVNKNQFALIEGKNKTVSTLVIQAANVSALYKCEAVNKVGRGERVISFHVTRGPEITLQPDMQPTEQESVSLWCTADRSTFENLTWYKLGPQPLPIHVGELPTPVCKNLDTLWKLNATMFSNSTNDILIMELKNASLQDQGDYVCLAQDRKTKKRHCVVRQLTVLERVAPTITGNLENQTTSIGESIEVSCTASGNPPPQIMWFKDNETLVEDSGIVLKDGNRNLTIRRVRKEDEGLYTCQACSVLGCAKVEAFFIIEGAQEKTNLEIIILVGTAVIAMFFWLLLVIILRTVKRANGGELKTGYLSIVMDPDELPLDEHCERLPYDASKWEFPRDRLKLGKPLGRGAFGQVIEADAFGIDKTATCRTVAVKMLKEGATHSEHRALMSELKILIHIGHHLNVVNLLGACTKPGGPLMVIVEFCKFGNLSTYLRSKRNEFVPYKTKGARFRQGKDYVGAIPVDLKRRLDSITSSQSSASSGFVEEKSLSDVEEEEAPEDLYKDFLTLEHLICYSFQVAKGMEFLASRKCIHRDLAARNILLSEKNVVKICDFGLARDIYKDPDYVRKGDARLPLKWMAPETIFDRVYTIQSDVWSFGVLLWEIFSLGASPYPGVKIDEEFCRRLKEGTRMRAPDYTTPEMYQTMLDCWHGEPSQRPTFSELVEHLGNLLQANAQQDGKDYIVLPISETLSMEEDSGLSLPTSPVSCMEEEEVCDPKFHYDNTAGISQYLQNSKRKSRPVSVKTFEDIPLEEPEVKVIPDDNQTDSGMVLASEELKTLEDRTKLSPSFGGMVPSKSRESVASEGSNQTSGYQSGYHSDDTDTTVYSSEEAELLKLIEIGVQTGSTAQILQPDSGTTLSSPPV
How it was run: (§3)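 HUVECs serum-starved overnight, pretreated 2 h with 1, 2.5, 5 or 10 μM compound, then stimulated 15 min with 50 ng/mL VEGF165. Lysed in Tris/EDTA/Triton/deoxycholate/SDS buffer with phosphatase and protease inhibitors. Protein equalized by Bradford, about 20 μg resolved on gradient SDS-PAGE. Blots probed for phospho and total VEGFR2 (Tyr1175), ERK1/2 (Thr202/Tyr204) and AKT (Ser473) against actin, with HRP/ECL detection.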

PC-3 = assay: Cytotoxicity against human PC3 cells assessed as reduction in cell growth after 72 hrs by MTT assay; assay type: cell-based; settings: PC-3, 72 h
HUVEC [7] = assay: Induction of apoptosis in VEGF-stimulated HUVEC assessed as late apoptotic cells at 20 uM after 24 hrs by Annexin V-FITC/propidium iodide staining based flow cytometric analysis (reference value: 11.3%); assay type: cell-based; settings: human; how it was run: as §1
HUVEC [8] = assay: Antimigratory activity in HUVEC assessed as reduction in VEGF-induced cell migration at 1 to 2.5 uM by wound healing assay; settings: Homo sapiens, TDE = time-dependent effect
HT-29 [9] = assay: Induction of apoptosis in human HT-29 cells assessed as late apoptotic cells at 1 uM after 24 hrs by Annexin V-FITC/propidium iodide staining based flow cytometric analysis (reference value: 13.4%); assay type: cell-based; settings: ht-29, 24 h
[10] = target: Vascular endothelial growth factor receptor 2 (Homo sapiens) (UniProt P35968); assay: Inhibition of VEGFR2 in VEGF-stimulated HUVEC assessed as downregulation of ERK1/2 phosphorylation at Thr202/Tyr204 residues at 1 to 10 uM pre-incubated for 2 hrs followed by VEGF stimulation and measured after 15 mins by Western blot analysis; assay type: cell-based; how it was run: as §3
Chorioallantoic membrane = assay: Antiangiogenic activity in Leghorn chicken fertilized egg chorioallantoic membrane at 10 nM/egg measured after 48 hrs by CAM assay; assay type: functional, tissue-based; settings: Gallus gallus
How it was run: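 Fertile Leghorn eggs incubated at 37.8°C, 40% humidity; window opened on day 7; compound, sunitinib or 0.9% NaCl mixed with DMSO applied on filter paper onto CAM; 48 h incubation, methanol fixation, photography; nascent vessels counted.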

HUVEC [11] = assay: Antiinvasive activity in HUVEC assessed as inhibition of VEGF-induced cell invasion at 1 uM after 6 hrs by crystal violet staining based transwell assay relative to control; assay type: functional; settings: Homo sapiens
How it was run: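 Transwell: 1×10⁴ HUVECs in serum-free M200 in top chamber with vehicle or compound; bottom chamber M200 with 10% FBS; 6 h at 37°C; cells on membrane underside fixed in 4% paraformaldehyde, stained 0.1% crystal violet, imaged and counted.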

[12] = target: Vascular endothelial growth factor receptor 2 (Homo sapiens) (UniProt P35968); assay: Inhibition of VEGFR2 (unknown origin) at 10 uM using myelin basic protein as substrate in presence of [gamma-33P]-ATP by scintillation counting analysis relative to control
How it was run: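 Radiometric kinase panel run by a contract lab. Kinase (5–10 mU) in 25 mM Tris pH 7.5, 0.02 mM EGTA, 0.66 mg/mL myelin basic protein, magnesium acetate and [γ-33P]-ATP (about 500 cpm/pmol). Started with Mg-ATP mix, 40 min at room temperature, stopped with 3% phosphoric acid. Spotted on P30 filters, washed in 75 mM phosphoric acid and methanol, scintillation counted. Mean ± SD of three independent experiments.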

HUVEC [13] = assay: Inhibition of Akt/mTOR signalling in VEGF-induced HUVEC assessed as reduction in mTOR phosphorylation at Ser2448 residue at 1 to 20 uM pre-incubated for 1.5 hrs followed by VEGF stimulation and measured after 30 mins by Western blot analysis; assay type: cell-based; settings: Homo sapiens
How it was run: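 HUVECs were starved overnight, pretreated 1.5 h with 1, 5, 10 or 20 μM, then stimulated with VEGF (50 ng/mL) for 30 min. Lysates were equalized by Bradford assay, about 20 μg protein was resolved on gradient SDS-PAGE and immunoblotted with phospho-specific antibodies. Detection by HRP secondary antibodies and ECL.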

[14] = Induction of apoptosis in human HT-29 cells assessed as viable cells at 10 uM after 24 hrs by Annexin V-FITC/propidium iodide staining based flow cytometric analysis (reference value: 80.8%); assay type: cell-based; settings: read-out: Activity
[15] = Induction of apoptosis in VEGF-stimulated HUVEC assessed as viable cells at 5 uM after 24 hrs by Annexin V-FITC/propidium iodide staining based flow cytometric analysis (reference value: 69.6%); assay type: cell-based; settings: human, read-out: Activity; how it was run: as §1
HT-29 [16] = assay: Antitumor activity against human HT-29 cells xenografted in mouse assessed as reduction in tumour volume at 60 mg/kg, po administered every other day for 3 weeks and measured at 20 days post-treatment relative to control; assay type: functional; settings: HT-29, po
HepG2 = assay: Cytotoxicity against human HepG2 cells assessed as reduction in cell growth after 72 hrs by MTT assay; assay type: cell-based; settings: HepG2, 72 h
HUVEC [17] = assay: Antimigratory activity in HUVEC assessed as reduction in VEGF-induced cell migration at 2.5 uM measured after 12 hrs by wound healing assay relative to control; assay type: functional; settings: Homo sapiens; how it was run: as §2
HT-29 [18] = assay: Antiangiogenic activity against human HT-29 cells xenografted in mouse assessed as reduction in mean vessel density in tumour at 40 mg/kg, po administered for 7 days measured at 20 days post-treatment; assay type: functional, organism-based

COc1ccc(NC(=O)c2cccc(/C=C3\CC(=O)N(c4ccc(C)cc4)C3=O)c2)cc1 showed an Activity (HT-29 [1]) of 0.8 to 4.7%, an Activity (HUVEC [2]) of 10.7% and an Activity (HUVEC [3]) of 4.8%. For the same compound, the inhibition (HUVEC [4]) was “Dose-dependent effect”, the Activity (HT-29 [5]) was “Active” and the inhibition [6] was “Active”. For the same compound, the IC50 (PC-3) was > 100 µM, the Activity (HUVEC [7]) was 10.1% and the inhibition (HUVEC [8]) was “Tde”. The Activity (HT-29 [9]) was 14.4%, the inhibition [10] was “Active” and the Activity (Chorioallantoic membrane) was “Active”. For the same compound, the inhibition at 1 µM (HUVEC [11]) was 20%, the inhibition [12] was 95.4% and the inhibition (HUVEC [13]) was “Active”. For the same compound, the viability at 24 h, 10 µM [14] was 77.2%, the viability at 24 h, 5 µM [15] was 75.4% and the inhibition in vivo at 60 mg/kg (HT-29 [16]) was 53.5%. The IC50 (HepG2) was > 100 µM, the inhibition at 2.5 µM (HUVEC [17]) was 50% and the inhibition (HT-29 [18]) was “Active”.
